Reference: ChEMBL document CHEMBL4680165, “β-Lactams with antiproliferative and antiapoptotic activity in breast and chemoresistant colon cancer cells” (Eur J Med Chem, 2020)
The source made the active and inactive calls. No cut-off for these calls is given here.

Columns and labels:
HT-29 = test: Antiproliferative activity against human HT-29 cells assessed as reduction in cell viability after 72 hrs by alamar blue assay; assay type: functional, cell-based; conditions: HT-29, 72 h
Procedure, shortened: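 Cells seeded at 5 x 10^3/well (MCF-7) or 1 x 10^4/well (HT-29, HEK-293T) and treated after 24 h with serial dilutions (0.001-100 µM) in 1% v/v ethanol vehicle. Alamar Blue 10% v/v added at 72 h, then 3-5 h at 37 °C in the dark; fluorescence ex 530/em 590 nm. Viability relative to vehicle; IC50 from dose-response curves; mean of three experiments in triplicate.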

Tubulin (Homo sapiens) = Tubulin (Homo sapiens) (UniProt P68371+Q9H4B7+P0DPH7+P68366+Q13509+Q71U36+P04350+Q3ZCM7+P07437+P68363+Q9BQE3+Q6PEY2+Q13885+Q9BVA1+Q9BUF5); test: Binding affinity to tubulin in human MCF7 cells assessed as inhibition of tubulin-EBI adduct formation preincubated for 2 hrs followed by EBI addition and measured after 1.5 hrs by Western blotting analysis; assay type: cell-based; conditions: time 3.5 hrs
Procedure, shortened: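 MCF-7 cells (5 × 10^4/well) were incubated overnight, then given vehicle (0.1% v/v ethanol) or compound at 10 µM for 2 h. Selected wells then received EBI (100 µM) for 1.5 h. Cells were washed in ice-cold PBS, lysed in Laemmli buffer and run on SDS-PAGE. Blots were probed for β-tubulin and the β-tubulin–EBI adduct, with GAPDH as loading control. Three independent experiments.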

MCF7 = test: Induction of apoptosis in human MCF7 cells assessed as early apoptotic cells after 48 hrs by Annexin V-FITC and propidium iodide staining based flow cytometry; assay type: functional, cell-based; conditions: dose 10-1000 nM
Procedure, shortened: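 MCF-7 cells were seeded at 1 × 10^5 cells/mL and treated for 48 h at 0.01, 0.1 and 1 µM; vehicle was 0.1% v/v ethanol. Annexin V staining was done on ice in the dark for 30 min in HEPES/NaCl/CaCl2 binding buffer, followed by PI. Flow cytometry scored early apoptotic (Annexin V+/PI−) and late apoptotic (Annexin V+/PI+) cells; total apoptotic is Annexin V-positive cells.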

[1] = biological target: UDP-glucuronosyltransferases (UGTs) (Homo sapiens, UniProt O60656+O75310+O75795+P06133+P0DTE4+P0DTE5+P16662+P19224+P22309+P22310+P35503+P35504+P36537+P54855+Q6UWM9+Q9BY64+Q9HAW7+Q9HAW8+Q9HAW9); test: Metabolic stability in human liver microsomes assessed as UGT-mediated N-glucuronidation by measuring half life at 3 uM measured up to 45 mins by LC-MS/MS analysis; assay type: ADME; conditions: liver microsomes
Procedure, shortened: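 Pooled human liver microsomes (0.5 mg/mL protein final) with alamethicin (25 µg/mg) in 0.1 M phosphate pH 7.4, compound 3 µM final (0.25% DMSO), preincubated 37 °C. Reaction started with UDPGA (1 mM final). Sampled at 0, 5, 15, 30, 45 min into methanol, analysed by LC-MS/MS. Minus-UDPGA control run 45 min. Single incubations; t½ and CLint taken from the elimination rate constant.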

IC50 (HT-29): 3 nM | Activity (Tubulin (Homo sapiens)): Active | half-life at 3 µM [1]: 98 min
SMILES: COc1ccc([C@H]2[C@H](O)C(=O)N2c2cc(OC)c(OC)c(OC)c2)cc1F
Activity (MCF7): Dose-dependent effect
